# Data: ChEMBL document CHEMBL1132321, “Nucleosides and nucleotides. 185. Synthesis and biological activities of 4'alpha-C-branched-chain sugar pyrimidine nucleosides” (J Med Chem, 1999)
# Experiments:
# [1] = tested on: L1210; test: Cytotoxicity against L1210 cells.; type: functional, cell-based; details: Mus musculus
# [2] = tested on: KB; test: Cytotoxicity against KB cells.; type: functional, cell-based; details: Homo sapiens
# [3] = tested on: Human alphaherpesvirus 1; test: Antiviral activity against Herpes simplex virus type-1 (HSV-1).; type: functional, organism-based
# How it was run: (§1)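 Cell-protection read-out: HSV-1 Kos strain on MRC-5 cells, HSV-2 G strain on MRC-5 cells, HIV-1 IIIb strain on MT-4 cells. Cells infected at MOI 0.02, then immediately plated with serial compound dilutions. After 4 days of incubation at 36 °C, viable cells were counted by MTT. […].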
# [4] = tested on: Human immunodeficiency virus 1; test: (§2) Antiviral activity against Human immunodeficiency virus type-1; type: functional, organism-based; how it was run: as §1
# [5] = tested on: Human alphaherpesvirus 2; test: Antiviral activity against Herpes simplex virus type-2 (HSV-2).; type: functional, organism-based; how it was run: as §1
# [6] = tested on: Human immunodeficiency virus 1; test: as §2
compound,measurement,setting,value
C#C[C@]1(CO)O[C@@H](n2ccc(=O)[nH]c2=O)[C@H](O)[C@@H]1O,IC50,[1],> 350 µM
same,IC50,[2],> 350 µM
C=C[C@]1(CO)O[C@@H](n2ccc(N)nc2=O)C[C@@H]1O,IC50,[1],21 µM
same,EC50,[3],> 350 µM
same,IC50,[3],> 350 µM
same,EC50,[4],0.0086 µM
same,IC50,[4],0.18 µM
same,EC50,[5],> 350 µM
same,IC50,[5],> 350 µM
same,IC50,[2],> 350 µM
C#C[C@]1(CO)O[C@@H](n2ccc(N)nc2=O)C[C@@H]1O,EC50,[3],200 µM
same,IC50,[3],> 350 µM
same,EC50,[4],0.0022 µM
same,IC50,[4],0.16 µM
same,EC50,[5],> 350 µM
same,IC50,[5],> 350 µM
CC[C@]1(CO)O[C@@H](n2ccc(N)nc2=O)C[C@@H]1O,IC50,[1],55 µM
same,EC50,[3],> 350 µM
same,IC50,[3],> 350 µM
same,EC50,[4],0.013 µM
same,IC50,[4],0.77 µM
same,EC50,[5],> 350 µM
same,IC50,[5],> 350 µM
same,IC50,[2],> 350 µM
C[C@]1(CO)O[C@@H](n2ccc(N)nc2=O)C[C@@H]1O,IC50,[1],0.16 µM
same,EC50,[3],3.1 µM
same,IC50,[3],260 µM
same,EC50,[4],0.062 µM
same,IC50,[4],0.062 µM
same,EC50,[5],0.58 µM
same,IC50,[5],260 µM
same,IC50,[2],> 350 µM
Cc1cn([C@H]2C[C@H](N=[N+]=[N-])[C@@H](CO)O2)c(=O)[nH]c1=O [ZIDOVUDINE],EC50,[6],0.0041 µM
same,IC50,[4],3.2 µM
Nc1ccn([C@H]2C[C@H](O)[C@@](/C=C/Cl)(CO)O2)c(=O)n1,IC50,[1],200 µM
same,EC50,[3],> 350 µM
same,IC50,[3],> 350 µM
same,EC50,[4],2.1 µM
same,IC50,[4],4.6 µM
same,EC50,[5],> 350 µM
same,IC50,[5],> 350 µM
same,IC50,[2],> 350 µM
N#C[C@]1(CO)O[C@@H](n2ccc(N)nc2=O)C[C@@H]1O,IC50,[1],0.33 µM
same,EC50,[3],3.6 µM
same,IC50,[3],> 350 µM
same,EC50,[4],0.0012 µM
same,IC50,[4],0.17 µM
same,EC50,[5],21 µM
same,IC50,[5],> 350 µM
same,IC50,[2],> 350 µM
C#C[C@]1(CO)O[C@@H](n2ccc(N)nc2=O)[C@H](O)[C@@H]1O,IC50,[1],> 350 µM
same,IC50,[2],> 350 µM
Nc1nc2c(ncn2COCCO)c(=O)[nH]1 [ACYCLOVIR],EC50,[3],0.36 µM
same,IC50,[3],> 350 µM
same,EC50,[5],1.1 µM
same,IC50,[5],> 350 µM
N#C[C@]1(CO)O[C@@H](n2ccc(N)nc2=O)[C@H](O)[C@@H]1O,IC50,[1],> 350 µM
same,IC50,[2],> 350 µM
N#C[C@]1(CO)O[C@@H](n2ccc(=O)[nH]c2=O)[C@H](O)[C@@H]1O,IC50,[1],> 350 µM
same,IC50,[2],> 350 µM
